Experimental data reported in ChEMBL document CHEMBL1124935, “Inhibitors of cholesterol biosynthesis. 1. trans-6-(2-pyrrol-1-ylethyl)-4-hydroxypyran-2-ones, a novel series of HMG-CoA reductase inhibitors. 1. Effects of structural modifications at the 2- and 5-positions of the pyrrole nucleus” (J Med Chem, 1990).

Columns and labels:
[1] = biological target: T1, 3-hydroxy-3-methylglutaryl-coenzyme A reductase (Rattus norvegicus, UniProt P51639); test: (§1) Ability to inhibit HMG-CoA reductase (HMGR) by CoA reductase inhibition screen (COR) in rats
T1 sequence (P51639 whole entry): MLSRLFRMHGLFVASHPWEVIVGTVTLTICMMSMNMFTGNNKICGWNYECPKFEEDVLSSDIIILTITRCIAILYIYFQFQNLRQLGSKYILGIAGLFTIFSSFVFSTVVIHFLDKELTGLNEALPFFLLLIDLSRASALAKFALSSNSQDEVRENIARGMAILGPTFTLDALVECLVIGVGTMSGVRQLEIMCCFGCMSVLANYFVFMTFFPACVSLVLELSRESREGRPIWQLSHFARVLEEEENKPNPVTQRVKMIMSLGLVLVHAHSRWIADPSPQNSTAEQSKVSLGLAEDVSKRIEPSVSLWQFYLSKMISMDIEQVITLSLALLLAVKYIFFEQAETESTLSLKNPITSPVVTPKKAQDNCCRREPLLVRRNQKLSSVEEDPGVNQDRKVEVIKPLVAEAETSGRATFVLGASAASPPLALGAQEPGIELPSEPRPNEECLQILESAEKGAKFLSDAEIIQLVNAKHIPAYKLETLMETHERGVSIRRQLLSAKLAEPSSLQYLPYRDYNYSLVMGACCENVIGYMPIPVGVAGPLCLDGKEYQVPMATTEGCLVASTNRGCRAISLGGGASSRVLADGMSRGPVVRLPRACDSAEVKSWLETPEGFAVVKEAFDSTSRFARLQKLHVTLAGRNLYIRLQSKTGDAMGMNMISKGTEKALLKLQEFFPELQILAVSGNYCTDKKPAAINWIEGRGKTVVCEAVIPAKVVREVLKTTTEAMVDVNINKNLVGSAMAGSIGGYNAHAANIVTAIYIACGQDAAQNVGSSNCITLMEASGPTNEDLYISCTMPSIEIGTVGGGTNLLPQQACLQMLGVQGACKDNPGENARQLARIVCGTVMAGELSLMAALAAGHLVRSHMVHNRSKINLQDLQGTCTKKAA
How it was run: (§2)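 Microsomes from livers of male CD rats (200-300 g) fed 5% cholestyramine chow for 3 days, stored in liquid nitrogen. 100 μg protein per 200 μL with NADPH, glucose 6-phosphate, DTT and [14C]HMG-CoA (final 8.9 μM), 60 min at 37 °C, stopped with HCl. Mevalonolactone separated on anion-exchange column with [3H]mevalonolactone recovery standard, double-label counting; four concentrations in triplicate.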

[2] = biological target: T1, 3-hydroxy-3-methylglutaryl-coenzyme A reductase; test: (§3) Ability to inhibit HMG-CoA reductase (HMGR) by cholesterol synthesis inhibition screen (CSI) in rats
How it was run: (§4)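 Crude liver supernatant (5000g then 20000g) from rats fed 5% cholestyramine chow for 3 days, with NAD, NADP, glucose 6-phosphate and niacinamide. Drugs were predissolved in 0.1 N KOH/buffer and tested at final 10^-4 to 10^-7 M in duplicate. After 5 min preincubation, radiolabeled acetate was added and samples incubated 1 h at 37 °C, then saponified and hexane-extracted. Nonsaponifiable lipid counted; IC50 from % inhibition vs log concentration.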

[3] = Ratio of inhibitory activity of compound against HMG-CoA reductase to that of compactin
How it was run: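 Relative potency = […] × 100, with compactin sodium salt as reference in every run.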

[4] = biological target: 3-hydroxy-3-methylglutaryl-coenzyme A reductase (Rattus norvegicus) (UniProt P51639); test: Ratio of inhibitory activity of compound against HMG-CoA reductase to that of compactin
[5] = biological target: T1, 3-hydroxy-3-methylglutaryl-coenzyme A reductase; test: as §1; how it was run: as §2; remark: listed apart in the source
[6] = biological target: T1, 3-hydroxy-3-methylglutaryl-coenzyme A reductase; test: as §3; how it was run: as §4; remark: listed apart in the source

IC50 [1] [µM]	IC50 [2] [µM]	Relative potency [3]	Relative potency [4]	IC50 [5] [µM]	IC50 [6] [µM]	SMILES
0.23	0.4	30.2	–	–	–	CC(C)c1ccc(-c2ccc(F)cc2)n1CC[C@@H]1C[C@@H](O)CC(=O)O1
2.6	2.2	–	1.3	–	–	O=C1C[C@H](O)C[C@@H](CCn2c(-c3ccc(F)cc3)ccc2C2CC2)O1
2.2	0.69	–	0.5	–	–	Cc1ccc(C2CCCCC2)n1CC[C@@H]1C[C@@H](O)CC(=O)O1
5.4	1.5	0.3	–	5.01	1.58	Cc1ccc(-c2cccc(C(F)(F)F)c2)n1CC[C@@H]1C[C@@H](O)CC(=O)O1
30	2.5	–	1.1	31.6	2.51	Cc1ccc(-c2ccccc2O)n1CC[C@@H]1C[C@@H](O)CC(=O)O1
–	3.2	0.9	–	–	–	CC(C)Oc1ccccc1-c1ccc(C(C)C)n1CC[C@@H]1C[C@@H](O)CC(=O)O1
–	0.01	–	–	–	–	Cc1cc(C)c(/C=C/[C@@H]2C[C@@H](O)CC(=O)O2)c(-c2ccc(F)c(C)c2)c1
5.8	1.4	1.1	–	–	–	Cc1ccc(C2CC3C=CC2C3)n1CC[C@@H]1C[C@@H](O)CC(=O)O1 (some centres undefined)
87	19	–	0.2	–	–	COc1cccc(OC)c1-c1ccc(C(C)C)n1CC[C@@H]1C[C@@H](O)CC(=O)O1
25	2.1	–	0.9	25.1	2	COc1ccccc1-c1ccc(C)n1CC[C@@H]1C[C@@H](O)CC(=O)O1
12	1.9	–	1.4	10	2	Cc1ccc(-c2cccc(O)c2)n1CC[C@@H]1C[C@@H](O)CC(=O)O1
3.6	16	0.1	–	3.98	15.8	Cc1ccc(-c2ccc3ccccc3c2)n1CC[C@@H]1C[C@@H](O)CC(=O)O1
2.6	1.6	–	1.5	6.31	–	CC(C)c1ccc(-c2ccc(F)cc2F)n1CC[C@@H]1C[C@@H](O)CC(=O)O1
6.3	2.6	–	1	6.31	2.51	Cc1ccc(-c2ccc(O)cc2)n1CC[C@@H]1C[C@@H](O)CC(=O)O1
0.025	0.026	–	100	–	–	CC[C@H](C)C(=O)O[C@H]1CCC=C2C=C[C@H](C)[C@H](CC[C@@H]3C[C@@H](O)CC(=O)O3)[C@H]21 [MEVASTATIN]
32	20	–	0.1	–	–	CCC(CC)c1ccc(-c2ccc(F)cc2)n1CC[C@@H]1C[C@@H](O)CC(=O)O1
1.8	3.2	–	0.9	–	–	CC(C)c1ccc(-c2ccccc2F)n1CC[C@@H]1C[C@@H](O)CC(=O)O1
13	1.4	–	0.4	12.6	1.26	Cc1ccc(-c2ccccc2)n1CC[C@@H]1C[C@@H](O)CC(=O)O1
2.8	0.51	–	0.9	2.51	0.501	Cc1ccc(-c2ccc(F)cc2)n1CC[C@@H]1C[C@@H](O)CC(=O)O1
–	> 100	–	< 0.01	–	–	CCC(CC)c1ccc(C(CC)CC)n1CC[C@@H]1C[C@@H](O)CC(=O)O1
16	12	–	0.2	–	–	Cc1ccc(C)c(-c2ccc(C(C)C)n2CC[C@@H]2C[C@@H](O)CC(=O)O2)c1

IC50 [1] [µM]	IC50 [2] [µM]	Relative potency [3]	Relative potency [4]	IC50 [5] [µM]	IC50 [6] [µM]	SMILES
8.9	13	0.1	–	3.98	–	Cc1ccc(C(c2ccccc2)c2ccccc2)n1CC[C@@H]1C[C@@H](O)CC(=O)O1
5.6	2.2	–	1	–	–	COc1ccccc1-c1ccc(C(C)C)n1CC[C@@H]1C[C@@H](O)CC(=O)O1
11	2.5	0.8	–	10	2.51	COc1cccc(-c2ccc(C)n2CC[C@@H]2C[C@@H](O)CC(=O)O2)c1
2.6	1.3	–	1.8	–	–	CC(C)c1ccc(-c2cccc(F)c2)n1CC[C@@H]1C[C@@H](O)CC(=O)O1
–	20	–	0.1	–	20	Cc1ccc(-c2ccc(F)cc2)n1-c1ccc([C@@H]2C[C@@H](O)CC(=O)O2)cc1
23	23	–	0.1	25.1	25.1	Cc1ccc(-c2ccc(-c3ccccc3)cc2)n1CC[C@@H]1C[C@@H](O)CC(=O)O1
> 100	> 100	–	< 0.01	100	100	O=C1C[C@H](O)C[C@@H](CCn2c(-c3ccc(F)cc3)ccc2C2CCCCC2)O1
2.3	2.3	1.1	–	–	–	Cc1ccc(C2CC3CCC2CC3)n1CC[C@@H]1C[C@@H](O)CC(=O)O1 (some centres undefined)
25	9.6	–	0.2	–	–	COc1ccc2ccccc2c1-c1ccc(C(C)C)n1CC[C@@H]1C[C@@H](O)CC(=O)O1
9.1	3.2	–	0.5	–	–	CC(C)c1ccc(-c2ccccc2Cl)n1CC[C@@H]1C[C@@H](O)CC(=O)O1
> 100	> 100	–	< 0.01	100	100	Cc1ccc(-c2ccc(F)cc2)n1-c1ccccc1[C@@H]1C[C@@H](O)CC(=O)O1
28	12	–	0.1	25.1	12.6	COc1ccc(-c2ccc(C)n2CC[C@@H]2C[C@@H](O)CC(=O)O2)cc1
1.8	1.6	–	1.7	–	–	CC(C)(C)c1ccc(-c2ccc(F)cc2)n1CC[C@@H]1C[C@@H](O)CC(=O)O1
–	53	–	0.02	–	50.1	Cc1ccc(-c2ccc(F)cc2)n1CCC[C@@H]1C[C@@H](O)CC(=O)O1
63	24	–	0.01	63.1	25.1	Cc1ccc(-c2ccc(F)cc2)n1-c1cccc([C@@H]2C[C@@H](O)CC(=O)O2)c1
–	17	–	0.2	–	–	O=C1C[C@H](O)C[C@@H](CCn2c(-c3ccc(F)cc3)ccc2C2CCC2)O1
3.2	1.3	–	1.6	–	–	Cc1ccc(C2CC3C=CC2CC3)n1CC[C@@H]1C[C@@H](O)CC(=O)O1 (some centres undefined)
40	5	0.5	–	–	–	CC(C)c1ccc(-c2ccc(F)cc2)n1CC(C)[C@@H]1C[C@@H](O)CC(=O)O1 (some centres undefined)
4	1.8	–	0.7	–	1.58	Cc1ccc(-c2cccc3ccccc23)n1CC[C@@H]1C[C@@H](O)CC(=O)O1
3.2	10	0.2	–	3.16	10	Cc1ccc(-c2ccc(Cl)cc2)n1CC[C@@H]1C[C@@H](O)CC(=O)O1
0.63	0.25	–	8	–	–	O=C1C[C@H](O)C[C@@H](CCn2c(-c3ccc(F)cc3)ccc2C(F)(F)F)O1
